MC4R barr agon – MC4R agonists recruiting beta-arrestin, primary screen, cell-based, luminescence, agonist arm of biased-ligand search. Melanocortin receptor 4 (Homo sapiens), P32245. AID 540308, 2011. activation, % at 8.9 µM. U2OS MC4R beta-arrestin complementation; percent of melanotan II response, DMSO zero. 360,000 tested, 0.98% active;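 active = activation above a per-plate cutoff, the mean activation of sample wells on that plate plus 3 SD, cut at about 8% in these data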
MC4R antag cAMP – MC4R antagonists of cAMP signaling, primary screen, cell-based, TR-FRET, antagonist arm of biased-ligand search. Melanocortin receptor 4 (Homo sapiens), P32245. MC4R-expressing cells, MTII-stimulated cAMP, LANCE TR-FRET. inhibition, % at 6.5 µM. 360,000 tested, 0.48% active;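 active = inhibition above its plate's cutoff, the mean of tested wells on that plate plus 3 SD, cut at about 29% in these data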;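 also: 0% = Melanotan II alone and 100% = Melanotan II plus saturating MCL0020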
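Assay system: human MC4R-expressing U2OS cells; reagent: Melanotan II stimulation of cells; dosing: 6.5 µM single dose; timing: compound 30 min, challenge 1 h, detection 1 h; signal: TR-FRET cAMP assay; replicates: one well per compound, no replicates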
TAAR1 agonist – human TAAR1 agonists, primary screen, Fluo-8 calcium fluorescence, CHO RD-HGA16 cells; activation, % at 3 µM; 360,000 tested, 0.99% active; Trace amine-associated receptor 1 (Homo sapiens), Q96RJ0; vehicle wells 0%, saturating PEA agonist 100%; AID 624467, 2012;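 active = activation above the mean activation of all test compounds in the run plus 3 SD, cut at about 38% in these data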
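Test system: RD-HGA16 (CHO) cells co-expressing Gα16 and hTAAR1 / Benchmarks: DMSO vehicle as 0%, PEA at EC100 as 100% / Repeats: no replicates (n 1) / Measure: % activation from peak over basal fluorescence ratio, DMSO-to-PEA scaled / Timing: 17-24 h plating, Fluo-8 75 min 37 °C, 30 min RT / Technique: kinetic Fluo-8 calcium fluorescence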
Beta2AR agonist – beta2AR agonists driving receptor internalization, primary screen, cell-based, FAP fluorogen, flow cytometry; AID 504454, 2011; response, % (test concentration not listed); 340,000 tested, 0.43% active; Am2.2-beta2AR cells; Beta-2 adrenergic receptor (Homo sapiens), P07550;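 active = response above a set limit, near 3 SD of response in nonfluorescent compounds, cut at about 42% in these data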
TAAR1 antag – human TAAR1 antagonists, primary screen, Fluo-8 calcium fluorescence, CHO RD-HGA16 cells; antagonist; Trace amine-associated receptor 1 (Homo sapiens), Q96RJ0; AID 624466, 2012; 360,000 tested, 1.5% active; inhibition, % at 3 µM;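 active = inhibition above a per-plate cutoff, the mean inhibition of test compounds on that plate plus 3 SD, cut at about 49% in these data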;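 also: 0% = DMSO plus EC80 beta-PEA response and 100% = DMSO alone without agonist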
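Test system: RD-HGA16 CHO cells with stable hTAAR1 and Gα16 / Probe or stimulus: EC80 β-phenethylamine stimulus / Times: seeding 17-24 h prior, 75-min 37 °C, 30-min RT dye loading / Detection: Fluo-8 calcium-sensitive fluorescence / Read-out basis: % inhibition scaled between DMSO and EC80 PEA controls / Repeats: singlicate, one well per test compound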
HTR2A ag – mouse Htr2a agonists via beta-arrestin recruitment, primary screen, cell-based, luminescence | 360,000 tested, 0.66% active | CHO-K1 mHTR2A beta-arrestin complementation; percent of 30 µM serotonin response | activation, % at 7.6 µM | 5-hydroxytryptamine receptor 2A (Mus musculus), P35363;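 active = activation above a run cutoff, the mean activation of all tested compounds plus 3 SD, cut at about 14% in these data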;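 also: 0% = plate median of compound wells and 100% = 30 µM serotonin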
Target sequence (P35363 whole entry, looked up): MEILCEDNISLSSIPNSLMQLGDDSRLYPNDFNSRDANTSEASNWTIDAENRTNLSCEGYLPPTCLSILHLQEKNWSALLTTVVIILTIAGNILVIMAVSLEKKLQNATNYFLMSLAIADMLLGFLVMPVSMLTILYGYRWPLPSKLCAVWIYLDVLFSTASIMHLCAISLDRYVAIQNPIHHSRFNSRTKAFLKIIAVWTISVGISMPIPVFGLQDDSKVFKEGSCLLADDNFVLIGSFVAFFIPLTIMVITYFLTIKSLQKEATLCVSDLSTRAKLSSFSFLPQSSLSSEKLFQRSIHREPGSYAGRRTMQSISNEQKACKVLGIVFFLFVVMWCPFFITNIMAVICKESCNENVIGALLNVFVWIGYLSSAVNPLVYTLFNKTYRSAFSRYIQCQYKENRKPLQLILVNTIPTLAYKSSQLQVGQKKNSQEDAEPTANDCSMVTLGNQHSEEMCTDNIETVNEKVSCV
TAAR1 ag conf – human TAAR1 agonists, retest of hits, confirmation, Fluo-8 calcium fluorescence, CHO RD-HGA16 cells; shares compounds with TAAR1 agonist; scaled: DMSO 0%, maximal phenethylamine 100%; activation, % at 3 µM; 2,400 tested, 82% active; AID 651783, 2012;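 active = activation above a cutoff set at the run's mean compound activation plus 3 SD, cut at about 39% in these data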
Ga16 ag counter – nonselective calcium mobilization agonists, CHO-Ga16 cells, counter-screen for hTAAR1 agonist project, cell-based, fluorescence, CHO-Ga16 parental line. AID 651787, 2012. 2,400 tested, 50% active. shares compounds with TAAR1 agonist. Fluo-8 calcium fluorescence; normalized to maximal ATP response, DMSO zero. activation, % at 3 µM;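 active = activation above the run cutoff, the mean activation over all tested wells plus 3 SD, cut at about 12% in these data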;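 also: 0% = DMSO wells and 100% = maximal ATP response on the peak over basal ratio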
TAAR1 desensitize – TAAR1 desensitization by agonist hits, confirmation, counter-screen for TAAR1 agonist project, cell-based, fluorescence, tachyphylaxis; shares compounds with TAAR1 agonist; CHO RD-HGA16 hTAAR1, Fluo-8 calcium, beta-PEA response inhibition; inhibition, % at 3 µM; 2,400 tested, 46% active;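 active = inhibition above the run cutoff, the mean inhibition of all test compounds plus 3 SD, cut at about 49% in these data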;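 also: beta-PEA stimulus applied at its EC80; loss of beta-PEA calcium signal after compound pretreatment read as receptor desensitization; 0% = DMSO with beta-PEA at EC80 and 100% = DMSO alone without agonist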
Ga16 nonsel ant – inhibition of ATP-evoked calcium response in CHO-Ga16 cells, counter-screen for TAAR1 agonist project, cell-based, fluorescence; shares compounds with TAAR1 agonist; CHO-Ga16 ATP-induced calcium, Fluo-8 fluorescence; inhibition, % at 3 µM; 2,400 tested, 39% active; AID 651952, 2012;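 active = inhibition above the plate's mean compound inhibition plus 3 SD, computed per plate, cut at about 22% in these data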;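 also: 0% = EC80 ATP with DMSO and 100% = DMSO wells without ATP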
* marks the source's active call; other numbers are inactive results. An excerpt weighted towards active compounds, which were near 4.3% of everything screened.

O=C(/C=C/c1cccs1)NC(=S)NNC(=O)c1ccccc1O was read as MC4R barr agon -5.4, MC4R antag cAMP -2.1, TAAR1 agonist 87.8*, Beta2AR agonist 5.4, TAAR1 antag 17.4, HTR2A ag 2.7, TAAR1 ag conf 23.0, Ga16 ag counter 74.3*, TAAR1 desensitize 14.7 and Ga16 nonsel ant 35.8*.
For Cc1ccc(Nc2nc(N)c3ccccc3n2)cc1C the results were MC4R barr agon 1.0, MC4R antag cAMP 1.2, TAAR1 agonist 67.5*, Beta2AR agonist 3.6, TAAR1 antag 6.5, HTR2A ag -3.9, TAAR1 ag conf 67.0*, Ga16 ag counter 1.6, TAAR1 desensitize 53.9* and Ga16 nonsel ant 2.6.
`COc1ccc(C(=O)NNC(=S)NC(=O)C(C)(C)C)cc1` gave MC4R barr agon -6.6, MC4R antag cAMP -9.1, TAAR1 agonist 145.2*, Beta2AR agonist 3.5, TAAR1 antag 97.8*, HTR2A ag -4.0, TAAR1 ag conf 106.3*, Ga16 ag counter 89.5*, TAAR1 desensitize 48.2 and Ga16 nonsel ant 44.1*.
`O=C1c2ccccc2S(=O)(=O)c2cc(C(=O)N(c3ccccn3)c3ccccn3)ccc21` gave MC4R barr agon -1.2, MC4R antag cAMP -9.2, TAAR1 agonist 145.2*, Beta2AR agonist -1.3, TAAR1 antag 64.8*, HTR2A ag 4.8, TAAR1 ag conf 138.3*, Ga16 ag counter 93.8*, TAAR1 desensitize 59.2* and Ga16 nonsel ant 15.7.
Cc1ccc2c(c1)C(C)CC(C)(C)N2C(=O)CN1CCN(C)CC1 (configuration not stated) was read as MC4R barr agon -0.4, MC4R antag cAMP 5.4, TAAR1 agonist 4.7, Beta2AR agonist -3.8, TAAR1 antag -19.2 and HTR2A ag -9.7.
For COc1ccc(-c2oc3ccc(-c4cc(OC)c(OC)c(OC)c4)cc3c2-c2ccc(OC)nc2)cc1 the results were MC4R barr agon -1.3, MC4R antag cAMP 5.2, TAAR1 agonist 1.8, Beta2AR agonist 1.5, TAAR1 antag 7.3 and HTR2A ag -0.3.
For Cc1cccc(C(=O)Nc2cc(Cl)ccc2-n2cncn2)c1[N+](=O)[O-] the results were MC4R barr agon -1.8, MC4R antag cAMP 6.7, TAAR1 agonist -1.2, Beta2AR agonist -2.6, TAAR1 antag -4.0 and HTR2A ag -4.7.
`N#Cc1nc(-c2cccs2)oc1NCCc1ccccc1` gave MC4R barr agon 1.7, MC4R antag cAMP 1.7, TAAR1 agonist 50.9*, Beta2AR agonist -12.7, TAAR1 antag 2.8, HTR2A ag -5.5, TAAR1 ag conf 49.4*, Ga16 ag counter 2.6, TAAR1 desensitize 25.1 and Ga16 nonsel ant 17.0.
`CCC(=O)Nc1ccc(C(=O)Nc2ccc(Br)cc2F)cc1` gave MC4R barr agon -1.3, MC4R antag cAMP 4.4, TAAR1 agonist 74.9*, Beta2AR agonist -6.4, TAAR1 antag 82.9*, HTR2A ag -2.6, TAAR1 ag conf 13.9, Ga16 ag counter 3.0, TAAR1 desensitize 11.1 and Ga16 nonsel ant 12.6.
For COc1ccc(NC(=O)c2c(-c3ccccc3)noc2C)c(OC)c1 the results were MC4R barr agon 1.7, MC4R antag cAMP 2.3, TAAR1 agonist -1.1, Beta2AR agonist -8.6, TAAR1 antag -12.6 and HTR2A ag -2.7.
Screening Cc1cc(OCC(O)CNC(C)c2ccccc2)ccc1C(C)C (configuration not stated) returned MC4R barr agon 9.2*, MC4R antag cAMP -0.1, TAAR1 agonist 62.7*, Beta2AR agonist 41.6, TAAR1 antag 29.6, HTR2A ag -1.2, TAAR1 ag conf 70.7*, Ga16 ag counter 32.1*, TAAR1 desensitize 53.7* and Ga16 nonsel ant 32.1*.
c1ccc([C@H]2CNCCN2CCc2cccc3ccccc23)cc1 was read as MC4R barr agon 1.6, MC4R antag cAMP -2.4, TAAR1 agonist 54.1*, Beta2AR agonist 25.2, TAAR1 antag 23.7, HTR2A ag -7.7, TAAR1 ag conf 75.9*, Ga16 ag counter 20.0*, TAAR1 desensitize 53.4* and Ga16 nonsel ant 24.3*.
Screening CCN(CC)C(=O)c1cccc(NC(=O)CCc2nc3sc4c(c3c(=O)[nH]2)CCCC4)c1 returned MC4R barr agon -2.7, MC4R antag cAMP 4.4, TAAR1 agonist 0.6, Beta2AR agonist 11.2, TAAR1 antag 2.4 and HTR2A ag -9.3.
Screening Cc1oc(=O)c(NC(=O)c2cccc(Cl)c2)cc1C(=O)c1ccccc1 returned MC4R barr agon 0.5, MC4R antag cAMP 23.4, TAAR1 agonist 54.7*, Beta2AR agonist 4.9, TAAR1 antag 27.6, HTR2A ag -2.8, TAAR1 ag conf 11.2, Ga16 ag counter 10.3, TAAR1 desensitize 37.4 and Ga16 nonsel ant 30.8*.
CC[C@@H](NC(=O)[C@H](Cc1ccccc1)NC(=O)CC[C@H]1O[C@@H](n2ccc(=O)[nH]c2=O)[C@H](O)[C@@H]1O)c1ccccc1 was read as TAAR1 agonist 0.8, TAAR1 antag -17.9 and HTR2A ag -1.1.
`COc1ccc(C(=O)NC(=S)NNC(=O)COc2ccccc2)cc1` gave MC4R barr agon -1.5, MC4R antag cAMP 3.5, TAAR1 agonist 45.6*, Beta2AR agonist -10.7, TAAR1 antag -21.4, HTR2A ag -1.6, TAAR1 ag conf 66.3*, Ga16 ag counter 52.0*, TAAR1 desensitize 19.6 and Ga16 nonsel ant 23.2*.

Screens deposited in PubChem BioAssay by several laboratories.
